Structures can show the parent of a compound that is named as a salt.
Assays:
MCF7 = assay: Cytotoxic activity against human tumor MCF-7 cell line; type: functional, cell-based
Method in brief: (§1)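 DMEM with 10% heat-inactivated FBS and antibiotics used for culture. Cells plated at 10⁴/well; after 24 h, 72 h exposure to 0.01–100 µM (final) compound. Survival measured by MTT (4 h), SDS/HCl solubilisation for 18 h at 37 °C, absorbance at 550 nm. IC50 is the concentration giving 50% absorbance reduction versus untreated cells, from 6–8 wells across at least two experiments.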

IGROV-1 = assay: Cytotoxic activity against human tumor Igrov-1 cell line; type: functional, cell-based
Method in brief: (§2)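 Cells kept in RPMI with 10% heat-inactivated FBS and penicillin/streptomycin. MTT assay: 10⁴ cells/well seeded, exposed after 24 h to compound at 0.01–100 µM final for 72 h. MTT was added for 4 h, then SDS/HCl for 18 h at 37 °C, and absorbance read at 550 nm. IC50 is the concentration halving absorbance versus untreated cells, from 6–8 wells in at least two independent experiments.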

[1] = Cytotoxic activity against human tumor NCI-H295 cell line; type: functional, cell-based
Method in brief: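 Grown in RPMI with 2% FBS, insulin-transferrin-selenium and penicillin/streptomycin. MTT read-out: 10⁴ cells/well, compound 0.01–100 µM final added after 24 h, 72 h exposure. MTT for 4 h, solubilised in SDS/HCl for 18 h at 37 °C, absorbance at 550 nm. IC50 is the concentration cutting absorbance 50% versus control, from 6–8 replicate wells over two or more independent experiments.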

[2] = Cytotoxic activity against human tumor Aro cell line; type: functional, cell-based; method in brief: as §1
[3] = Cytotoxic activity against human tumor C8305 cell line; type: functional, cell-based; method in brief: as §2
[4] = Cytotoxic activity against human tumor SW 13 cell line; type: functional, cell-based
Method in brief: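 Maintained in Leibovitz medium with 10% FBS and penicillin/streptomycin. Colorimetric MTT assay: 10⁴ cells/well, compound at 0.01–100 µM final from 24 h after seeding, for 72 h. MTT for 4 h, then SDS in 0.01 N HCl for 18 h at 37 °C, absorbance at 550 nm. IC50 is the concentration halving absorbance versus control, from 6–8 wells in at least two independent runs.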

A 172 = assay: Cytotoxic activity against human tumor A-172 cell line; type: functional, cell-based; method in brief: as §2
[5] = Cytotoxic activity against human tumor PT45 cell line; type: functional, cell-based; conditions: PT-45; method in brief: as §2
[6] = Cytotoxic activity against human tumor Hep 3B cell line; type: functional; conditions: Hep3B; method in brief: as §1
[7] = Cytotoxic activity against human tumor Mia Paca 2 cell line; type: functional, cell-based; method in brief: as §2
[8] = Cytotoxic activity against human tumor PLC/PRF/5 cell line; type: functional; method in brief: as §1
HepG2 = assay: Cytotoxic activity against human tumor Hep G2 cell line; type: functional, cell-based; method in brief: as §1
OVCAR-3 = assay: Cytotoxic activity against human tumor Ovcar-3 cell line; type: functional, cell-based; method in brief: as §2
HT-29 = assay: Cytotoxic activity against human tumor HT-29 cell line; type: functional, cell-based; method in brief: as §1

Compound	IC50 (MCF7; Homo sapiens, MCF7) [µM]	IC50 (IGROV-1; Homo sapiens, IGROV-1) [µM]	IC50 ([1]; Homo sapiens, NCI-H295) [µM]	IC50 ([2]; Homo sapiens, ARO) [µM]	IC50 ([3]; Homo sapiens, C8305) [µM]	IC50 ([4]; Homo sapiens, SW13) [µM]	IC50 (A 172) [µM]	IC50 [5] [µM]	IC50 [6] [µM]	IC50 [7] [µM]	IC50 ([8]; Homo sapiens, PLC-PRF-5) [µM]	IC50 (HepG2; Homo sapiens, HepG2) [µM]	IC50 (OVCAR-3; Homo sapiens, OVCAR-3) [µM]	IC50 (HT-29) [µM]	further results
CC[C@]1(O)C[C@H]2CN(CCc3c([nH]c4ccccc34)[C@@](C(=O)OC)(c3cc4c(cc3OC)N(C=O)[C@H]3[C@@](O)(C(=O)OC)[C@H](OC(C)=O)[C@]5(CC)C=CCN6CC[C@]43[C@@H]65)C2)C1 [VINCRISTINE SULFATE]	0.01	0.01	0.1	< 0.0001	0.1	0.001	> 100	0.1	0.1	0.01	0.1	0.1	0.01	0.1	
Nc1cccc(-c2cc(O)c3ccc4[nH]ccc4c3n2)c1 [listing 1 of 2 here]	50		50	70	80		> 100	> 100	> 100	> 100	50	50		> 100	IC50 (IGROV-1; igrov-1): 30 µM; IC50 ([4]; sw 13): 10 µM; IC50 (OVCAR-3; ovcar-3): 30 µM
COc1cccc(-c2cc(O)c3ccc4[nH]ccc4c3n2)c1	1	3	3	4	10	0.7	> 100	100	2	5	7	2	1	50	
O=[N+]([O-])c1cccc(-c2cc(O)c3ccc4[nH]ccc4c3n2)c1	70	80	60	80	> 100	60	> 100	> 100	50	> 100	> 100	> 100	50	> 100	
Oc1cc(-c2cccs2)nc2c1ccc1[nH]ccc12	30	15	40	80	100	50	> 100	100	50	> 100	80	10	20	> 100	
Cc1cc(O)c2ccc3[nH]ccc3c2n1	> 100	> 100	> 100	> 100	> 100	> 100	> 100	> 100	> 100	> 100	> 100	> 100	> 100	> 100	
Cn1ccc2c3nc(-c4ccccc4)cc(O)c3ccc21	4	3	2	5	10	0.9	> 100	100	1	8	7	1	2	50	
Oc1cc(-c2ccccc2)nc2c1ccc1[nH]ccc12	4	5	8	8	10	3	100	100	4	4	8	4	2	60	
Oc1ccnc2c1ccc1[nH]ccc12	> 100	> 100	> 100	> 100	> 100	> 100	> 100	> 100	> 100	> 100	> 100	> 100	> 100	> 100	
Nc1cccc(-c2cc(O)c3ccc4[nH]ccc4c3n2)c1 [listing 2 of 2 here]															IC50 (MCF7; mcf7): > 100 µM; IC50 (IGROV-1; igrov-1): > 100 µM; IC50 ([1]; nci-h295): > 100 µM; IC50 ([2]; aro): > 100 µM; IC50 ([3]; c8305): > 100 µM; IC50 ([4]; sw 13): > 100 µM; IC50 [8]: > 100 µM; IC50 (HepG2; hepg2): > 100 µM; IC50 (OVCAR-3; ovcar-3): > 100 µM
O=[N+]([O-])c1ccc(-c2cc(O)c3ccc4[nH]ccc4c3n2)cc1	60	60	80	> 100	> 100	50	> 100	> 100	30	> 100	> 100	100	50	> 100	

From ChEMBL document CHEMBL1144427, “Synthesis and in vitro and in vivo antitumor activity of 2-phenylpyrroloquinolin-4-ones” (J Med Chem, 2005)
